In ChEMBL document CHEMBL1955790, “One pot synthesis and anticancer activity of dimeric phloroglucinols” (Bioorg Med Chem Lett, 2012) one finds IC50 and inhibition of growth data, which are given here for ten compounds.

One assay concerns MCF-10A. Description: Cytotoxicity against human MCF10A cells after 48 hrs by WST-8 assay. The assay is classed as cell-based. The procedure, abridged: (§1)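 ATCC cells kept in DMEM with 10% FBS, penicillin/streptomycin at 37 °C, 5% CO2. Seeded 5×10^3/well and left overnight, then exposed to a range of concentrations with DMSO vehicle (≤0.1%) as control. After 48 h, CCK-8 (WST-8) was added for 4 h at 37 °C and A450 read, corrected to 650 nm. Viability is % of DMSO control. IC50 was taken from log cytotoxicity curves.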
(In general: Tetrazolium dyes change colour on reduction, which living cells bring about.)

Assay [1] concerns ACHN. Kind of assay: Growth inhibition of human ACHN cells at 10 uM after 48 hrs by WST-8 assay. The assay is classed as functional. Conditions: read-out: GI. In a few lines:
(§2)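 ATCC cells kept in DMEM with 10% FBS and antibiotics at 37 °C, 5% CO2. Seeded 5×10^3/well, incubated overnight, then treated with compound for 48 h against a DMSO vehicle control (≤0.1%). CCK-8 (WST-8) reduction by live-cell dehydrogenases read at 450 nm (corrected 650 nm) after 4 h at 37 °C. Viable cells expressed as % of the DMSO control.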

For assay [2], the system named is Calu-1. Description: Growth inhibition of human Calu1 cells at 10 uM after 48 hrs by WST-8 assay. The assay is classed as functional. Conditions: Calu-1, 48 h, read-out: GI. The procedure, abridged:
as §2

For assay [3], the system named is NCI-H460. Kind of assay: Growth inhibition of human NCI-H460 cells at 10 uM after 48 hrs by WST-8 assay. It counts as functional. Conditions: NCI-H460, 48 h, read-out: GI. In a few lines: as §2
Assay [4] deals with NCI-H460. Kind of assay: Cytotoxicity against human NCI-H460 cells after 48 hrs by WST-8 assay. The assay is classed as functional, cell-based. Conditions: NCI-H460, 48 h. The procedure, abridged: as §1
Assay [5] deals with PANC-1. Kind of assay: Cytotoxicity against human PANC1 cells after 48 hrs by WST-8 assay. Conditions: PANC-1, 48 h. The assay is classed as functional, cell-based. The procedure, abridged: as §1
The subject of assay [6] is HCT-116. Description: Cytotoxicity against human HCT116 cells after 48 hrs by WST-8 assay. It counts as functional, cell-based. Conditions: HCT-116, 48 h. In a few lines: as §1
Assay [7] deals with ACHN. Kind of assay: Cytotoxicity against human ACHN cells after 48 hrs by WST-8 assay. The assay is classed as functional, cell-based. In a few lines: as §1
Assay [8] concerns HCT-116. Description: Growth inhibition of human HCT116 cells at 10 uM after 48 hrs by WST-8 assay. It counts as functional. Conditions: HCT-116, 48 h, read-out: GI. In a few lines: as §2
Assay [9] relates to PANC-1. Description: Growth inhibition of human PANC1 cells at 10 uM after 48 hrs by WST-8 assay. The assay is classed as functional. Conditions: PANC-1, 48 h, read-out: GI. The procedure, abridged:
as §2

The test system of assay [10] is Calu-1. Description: Cytotoxicity against human Calu1 cells after 48 hrs by WST-8 assay. Conditions: Calu-1, 48 h. The assay is classed as functional, cell-based. In a few lines: as §1
The test system of assay [11] is PANC-1. Description: Growth inhibition of human PANC1 cells at 500 nM after 48 hrs by WST-8 assay. It counts as functional. Conditions: PANC-1, 48 h, read-out: GI. The procedure, abridged: as §2
In assay [12] the test system is ACHN. Description: Growth inhibition of human ACHN cells at 500 nM after 48 hrs by WST-8 assay. Conditions: read-out: GI. The assay is classed as functional. The procedure, abridged:
as §2

The subject of assay [13] is Calu-1. Kind of assay: Growth inhibition of human Calu1 cells at 500 nM after 48 hrs by WST-8 assay. The assay is classed as functional. Conditions: Calu-1, 48 h, read-out: GI. In a few lines: as §2
Assay [14] has as its system HCT-116. Kind of assay: Growth inhibition of human HCT116 cells at 500 nM after 48 hrs by WST-8 assay. The assay is classed as functional. Conditions: HCT-116, 48 h, read-out: GI. The procedure, abridged: as §2
The test system of assay [15] is NCI-H460. Description: Growth inhibition of human NCI-H460 cells at 500 nM after 48 hrs by WST-8 assay. The assay is classed as functional. Conditions: NCI-H460, 48 h, read-out: GI. The procedure, abridged:
as §2

Take `CC(=O)c1c(O)c(C(C)=O)c(O)c(C(c2cccs2)c2c(O)c(C(C)=O)c(O)c(C(C)=O)c2O)c1O`: the IC50 (in general, the concentration needed to halve the response being measured) in the assay on MCF-10A was over 30 µM; in the assay on NCI-H460 [4], 8.9 µM; in the assay on PANC-1 [5] it was 9.4 µM; in the assay on HCT-116 [6], 9.9 µM; in the assay on ACHN [7] it was 9.2 µM; in the assay on Calu-1 [10] it was 9.7 µM. Besides, the inhibition of growth at 10 µM stood at 57% in the assay on ACHN [1]; 0% in the assay with Calu-1 [2]; 54% with NCI-H460 [3]; 55% in the assay with HCT-116 [8]; 64% with PANC-1 [9].

For the compound `CC(C)CC(=O)c1c(O)c(C(=O)CC(C)C)c(O)c(C(c2cccs2)c2c(O)c(C(=O)CC(C)C)c(O)c(C(=O)CC(C)C)c2O)c1O`, the IC50 in the assay on MCF-10A was over 30 µM; with NCI-H460 [4] it was 9.1 µM; in the assay on PANC-1 [5] it was 8.5 µM; with HCT-116 [6], 8.9 µM; in the assay with ACHN [7], over 10 µM; in the assay with Calu-1 [10], 8.9 µM. Further, the inhibition of growth at 10 µM in the assay on ACHN [1] came to 50%; in the assay with Calu-1 [2], 62%; in the assay with NCI-H460 [3], 54%; in the assay with HCT-116 [8], 57%; in the assay with PANC-1 [9], 60%.

As for `CC(C)CC(=O)c1c(O)c(C(=O)CC(C)C)c(O)c(C(c2ccc(C(F)(F)F)cc2C(F)(F)F)c2c(O)c(C(=O)CC(C)C)c(O)c(C(=O)CC(C)C)c2O)c1O`, the IC50 in the assay on MCF-10A was determined as 27.6 µM; in the assay with NCI-H460 [4], 8.6 µM; in the assay with PANC-1 [5], 8.3 µM; in the assay with HCT-116 [6], 9.2 µM; in the assay on ACHN [7], 8.8 µM; in the assay with Calu-1 [10], 8.5 µM. Also, the inhibition of growth at 10 µM in the assay with ACHN [1] was found to be 57%; in the assay on Calu-1 [2], 65%; with NCI-H460 [3], 64%; in the assay on HCT-116 [8], 61%; in the assay on PANC-1 [9] it was 60%.

Consider `CC(C)CC(=O)c1c(O)c(C(=O)CC(C)C)c(O)c(C(c2ccc(-c3ccccc3)cc2)c2c(O)c(C(=O)CC(C)C)c(O)c(C(=O)CC(C)C)c2O)c1O`, for which the IC50 in the assay with MCF-10A is over 26.3 µM; with NCI-H460 [4] it was 8.3 µM; in the assay on PANC-1 [5] it was 9.1 µM; with HCT-116 [6] it was 8.6 µM; in the assay with ACHN [7] it was 8.9 µM; in the assay on Calu-1 [10] it was 7.9 µM. Moreover, the inhibition of growth at 10 µM in the assay on ACHN [1] came out at 59%; in the assay with Calu-1 [2], 52%; in the assay with NCI-H460 [3] it was 54%; with HCT-116 [8] it was 55%; in the assay on PANC-1 [9] it was 54%.

As for `CC(C)CC(=O)c1c(O)c(C(=O)CC(C)C)c(O)c(C(c2cc3ccccc3s2)c2c(O)c(C(=O)CC(C)C)c(O)c(C(=O)CC(C)C)c2O)c1O`, the IC50 with MCF-10A is over 30 µM; in the assay on NCI-H460 [4], 9.7 µM; in the assay on PANC-1 [5], 9.8 µM; in the assay on HCT-116 [6], 9.8 µM; in the assay with ACHN [7] it was 9.9 µM; in the assay on Calu-1 [10], 9.5 µM. For the same compound, the inhibition of growth at 10 µM in the assay on ACHN [1] came to 54%; with Calu-1 [2], 54%; with NCI-H460 [3], 54%; with HCT-116 [8], 65%; with PANC-1 [9], 59%.

As to `CC(C)CC(=O)c1c(O)c(C=O)c(O)c(C(c2cccnc2)c2c(O)c(C=O)c(O)c(C(=O)CC(C)C)c2O)c1O`, the IC50 in the assay on MCF-10A is over 30 µM; in the assay with NCI-H460 [4], 5.8 µM; with PANC-1 [5], 6.1 µM; in the assay on HCT-116 [6], 5.5 µM; in the assay on ACHN [7], 5.7 µM; with Calu-1 [10], 6.3 µM. Moreover, the inhibition of growth at 10 µM in the assay with ACHN [1] is 71%; in the assay on Calu-1 [2] it was 66%; in the assay with NCI-H460 [3], 68%; in the assay with HCT-116 [8], 69%; in the assay on PANC-1 [9] it was 67%.

With `CC(C)CC(=O)c1c(O)c(C=O)c(O)c(C(c2ccc3c(c2)Cc2ccccc2-3)c2c(O)c(C=O)c(O)c(C(=O)CC(C)C)c2O)c1O`, the IC50 with MCF-10A amounted to 26.2 µM; with NCI-H460 [4], 9.2 µM; with PANC-1 [5], 9.6 µM; in the assay with HCT-116 [6], 9.4 µM; in the assay with ACHN [7], 9.9 µM; with Calu-1 [10] it was 8.8 µM. For the same compound, the inhibition of growth at 10 µM with ACHN [1] is 50%; in the assay with Calu-1 [2], 58%; in the assay with NCI-H460 [3], 54%; with HCT-116 [8], 52%; in the assay on PANC-1 [9], 57%.

Take `CC(C)CC(=O)c1c(O)c(C=O)c(O)c(C(c2ccc3c(c2)OCO3)c2c(O)c(C=O)c(O)c(C(=O)CC(C)C)c2O)c1O`: the 50% inhibitory concentration (IC50) worked out at 25.9 µM in the assay with MCF-10A; 8.6 µM in the assay on NCI-H460 [4]; 8.8 µM with PANC-1 [5]; 9.5 µM in the assay on HCT-116 [6]; 8.9 µM in the assay on ACHN [7]; 9.2 µM in the assay on Calu-1 [10]. The inhibition of growth at 10 µM was found to be 53% with ACHN [1]; 54% with Calu-1 [2]; 51% with NCI-H460 [3]; 50% with HCT-116 [8]; 55% in the assay with PANC-1 [9].

On to `CC(C)CC(=O)c1c(O)c(C(=O)CC(C)C)c(O)c(C(c2ccc3c(c2)OCO3)c2c(O)c(C(=O)CC(C)C)c(O)c(C(=O)CC(C)C)c2O)c1O`, for which the IC50 with MCF-10A is over 30 µM; in the assay on NCI-H460 [4], 6.6 µM; with PANC-1 [5] it was 7.2 µM; with HCT-116 [6] it was 7.1 µM; in the assay with ACHN [7] it was 6.7 µM; in the assay with Calu-1 [10], 6.5 µM. In addition, the inhibition of growth at 10 µM turned out to be 67% with ACHN [1]; 62% with Calu-1 [2]; 63% in the assay on NCI-H460 [3]; 60% in the assay on HCT-116 [8]; 69% with PANC-1 [9].

For `Nc1ccn([C@@H]2O[C@H](CO)[C@@H](O)C2(F)F)c(=O)n1` [GEMCITABINE], the half-inhibitory concentration (IC50) was over 10 µM in the assay with MCF-10A; 0.23 µM in the assay on NCI-H460 [4]; 0.11 µM in the assay with PANC-1 [5]; 0.32 µM with HCT-116 [6]; 0.48 µM in the assay on ACHN [7]; 0.52 µM in the assay with Calu-1 [10]. Also, the inhibition of growth at 0.5 µM stood at 83% in the assay with PANC-1 [11]; 77% in the assay with ACHN [12]; 74% in the assay on Calu-1 [13]; 86% in the assay with HCT-116 [14]; 81% in the assay with NCI-H460 [15].
